# “And” between values parts separate entries of the source, which are not always exact repeats. Equal entries are not always repeated.
# Tested on: U2OS
# Assay: Multiplex assay against U2OS
# Format: toxicity, cell-based
# Settings: human
# Procedure, shortened: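 Live cells were stained at seeding with Hoechst33342, BioTracker Green Microtubule Cytoskeleton Dye, MitoTracker Red and Annexin V Alexa Fluor 680, then imaged on a CQ1 microscope at 37°C and 5% CO2 after compound addition. CellPathfinder machine-learning gating split cells into Hoechst high-intensity objects or normal cells. Normal cells were split into healthy, pyknosed or fragmented nuclei, and pyknosed cells into mitotic or apoptotic. Tubulin, mitochondrial-mass and membrane-permeability phenotypes are per cents of healthy-nucleus cells.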
# [1] = 12 h, 1 µM, compound concentration 1 uM, replicate 1
# [2] = 12 h, 1 µM, compound concentration 1 uM, replicate 2
# [3] = 12 h, 10 µM, compound concentration 10 uM, replicate 1
# [4] = 12 h, 10 µM, compound concentration 10 uM, replicate 2
# [5] = 24 h, 1 µM, compound concentration 1 uM, replicate 1
# [6] = 24 h, 1 µM, compound concentration 1 uM, replicate 2
# [7] = 24 h, 10 µM, compound concentration 10 uM, replicate 1
# [8] = 24 h, 10 µM, compound concentration 10 uM, replicate 2
# [9] = 48 h, 1 µM, compound concentration 1 uM, replicate 1
# [10] = 48 h, 1 µM, compound concentration 1 uM, replicate 2
# [11] = 48 h, 10 µM, compound concentration 10 uM, replicate 1
# [12] = 48 h, 10 µM, compound concentration 10 uM, replicate 2
compound,measurement,setting,value
CN(C)C(=O)N[C@H]1CC[C@H](CCN2CCN(c3cccc(Cl)c3Cl)CC2)CC1.Cl [CARIPRAZINE HYDROCHLORIDE],Population Apoptotic (%),[1],20%
same,Population Fragmented Nuclei (%),[1],14%
same,Population Healthy Nuclei (%),[1],79%
same,Population Hoechst High Intensity Objects (%),[1],8%
same,Population Membrane Permeable-Phenotype (%),[1],4%
same,Population Mitotic Cells (%),[1],80%
same,Population Normal (%),[1],91%
same,Population Pyknosed Nuclei (%),[1],6%
same,Population Tubulin-Different-Phenotype (%),[1],14%
same,Total Cell Count,[1],84
same,Population Apoptotic (%),[2],60%
same,Population Fragmented Nuclei (%),[2],7%
same,Population Healthy Nuclei (%),[2],84%
same,Population Hoechst High Intensity Objects (%),[2],6%
same,Population Membrane Permeable-Phenotype (%),[2],6%
same,Population Mitochondria Different-Phenotype (%),[2],29%
same,Population Mitotic Cells (%),[2],40%
same,Population Normal (%),[2],93%
same,Population Pyknosed Nuclei (%),[2],8%
same,Population Tubulin-Different-Phenotype (%),[2],22%
same,Total Cell Count,[2],61
same,Population Apoptotic (%),[3],50%
same,Population Fragmented Nuclei (%),[3],15%
same,Population Healthy Nuclei (%),[3],59%
same,Population Hoechst High Intensity Objects (%),[3],8%
same,Population Membrane Permeable-Phenotype (%),[3],14%
same,Population Mitochondria Different-Phenotype (%),[3],97%
same,Population Mitotic Cells (%),[3],50%
same,Population Normal (%),[3],91%
same,Population Tubulin-Different-Phenotype (%),[3],100%
same,Total Cell Count,[3],78
same,Population Apoptotic (%),[4],36%
same,Population Fragmented Nuclei (%),[4],17%
same,Population Healthy Nuclei (%),[4],57%
same,Population Hoechst High Intensity Objects (%),[4],3%
same,Population Membrane Permeable-Phenotype (%),[4],47%
same,Population Mitochondria Different-Phenotype (%),[4],95%
same,Population Mitotic Cells (%),[4],63%
same,Population Normal (%),[4],96%
same,Population Pyknosed Nuclei (%),[4],25%
same,Population Tubulin-Different-Phenotype (%),[4],95%
same,Total Cell Count,[4],79
same,Population Apoptotic (%),[5],41%
same,Population Fragmented Nuclei (%),[5],13%
same,Population Healthy Nuclei (%),[5],73%
same,Population Hoechst High Intensity Objects (%),[5],9%
same,Population Membrane Permeable-Phenotype (%),[5],4%
same,Population Mitochondria Different-Phenotype (%),[5],17%
same,Population Mitotic Cells (%),[5],58%
same,Population Normal (%),[5],90%
same,Population Pyknosed Nuclei (%),[5],13%
same,Population Tubulin-Different-Phenotype (%),[5],8%
same,Total Cell Count,[5],102
same,Population Apoptotic (%),[6],66%
same,Population Fragmented Nuclei (%),[6],6%
same,Population Healthy Nuclei (%),[6],84%
same,Population Hoechst High Intensity Objects (%),[6],4%
same,Population Membrane Permeable-Phenotype (%),[6],7%
same,Population Mitochondria Different-Phenotype (%),[6],22%
same,Population Mitotic Cells (%),[6],33%
same,Population Normal (%),[6],95%
same,Population Pyknosed Nuclei (%),[6],9%
same,Population Tubulin-Different-Phenotype (%),[6],14%
same,Total Cell Count,[6],67
same,Population Apoptotic (%),[7],57%
same,Population Fragmented Nuclei (%),[7],13%
same,Population Healthy Nuclei (%),[7],57%
same,Population Hoechst High Intensity Objects (%),[7],13%
same,Population Membrane Permeable-Phenotype (%),[7],28%
same,Population Mitochondria Different-Phenotype (%),[7],97%
same,Population Mitotic Cells (%),[7],42%
same,Population Normal (%),[7],86%
same,Population Pyknosed Nuclei (%),[7],28%
same,Total Cell Count,[7],84
same,Population Apoptotic (%),[8],94%
same,Population Fragmented Nuclei (%),[8],23%
same,Population Healthy Nuclei (%),[8],55%
same,Population Hoechst High Intensity Objects (%),[8],3%
same,Population Membrane Permeable-Phenotype (%),[8],42%
same,Population Mitochondria Different-Phenotype (%),[8],95%
same,Population Mitotic Cells (%),[8],5%
same,Population Normal (%),[8],96%
same,Population Pyknosed Nuclei (%),[8],20%
same,Population Tubulin-Different-Phenotype (%),[8],95%
same,Total Cell Count,[8],87
same,Population Apoptotic (%),[9],27%
same,Population Fragmented Nuclei (%),[9],9%
same,Population Hoechst High Intensity Objects (%),[9],6%
same,Population Membrane Permeable-Phenotype (%),[9],0%
same,Population Mitochondria Different-Phenotype (%),[9],12%
same,Population Mitotic Cells (%),[9],72%
same,Population Normal (%),[9],93%
same,Population Pyknosed Nuclei (%),[9],8%
same,Population Tubulin-Different-Phenotype (%),[9],7%
same,Total Cell Count,[9],140
same,Population Apoptotic (%),[10],50%
same,Population Fragmented Nuclei (%),[10],6%
same,Population Healthy Nuclei (%),[10],82%
same,Population Hoechst High Intensity Objects (%),[10],2%
same,Population Membrane Permeable-Phenotype (%),[10],9%
same,Population Mitochondria Different-Phenotype (%),[10],15%
same,Population Mitotic Cells (%),[10],50%
same,Population Normal (%),[10],97%
same,Population Pyknosed Nuclei (%),[10],10%
same,Population Tubulin-Different-Phenotype (%),[10],13%
same,Total Cell Count,[10],94
same,Population Apoptotic (%),[11],79%
same,Population Fragmented Nuclei (%),[11],12%
same,Population Healthy Nuclei (%),[11],59%
same,Population Hoechst High Intensity Objects (%),[11],13%
same,Population Membrane Permeable-Phenotype (%),[11],26%
same,Population Mitochondria Different-Phenotype (%),[11],96%
same,Population Mitotic Cells (%),[11],20%
same,Population Normal (%),[11],86%
same,Population Pyknosed Nuclei (%),[11],27%
same,Population Tubulin-Different-Phenotype (%),[11],96%
same,Total Cell Count,[11],101
same,Population Apoptotic (%),[12],70%
same,Population Fragmented Nuclei (%),[12],20%
same,Population Healthy Nuclei (%),[12],53%
same,Population Hoechst High Intensity Objects (%),[12],2%
same,Population Membrane Permeable-Phenotype (%),[12],42%
same,Population Mitochondria Different-Phenotype (%),[12],89%
same,Population Mitotic Cells (%),[12],29%
same,Population Normal (%),[12],97%
same,Population Pyknosed Nuclei (%),[12],25%
same,Population Tubulin-Different-Phenotype (%),[12],82%
same,Total Cell Count,[12],108
CN(C)c1ncnc(-c2ccc3nc(Nc4cc(CN5CCN(C(=O)CC(F)(F)F)CC5)ccn4)[nH]c3c2)c1Cl [BAY-440],Population Apoptotic (%),[3],23%
same,Population Fragmented Nuclei (%),[3],5%
same,Population Healthy Nuclei (%),[3],88% and 91%
same,Population Hoechst High Intensity Objects (%),[3],3% and 1%
same,Population Mitochondria Different-Phenotype (%),[3],32% and 17%
same,Population Mitotic Cells (%),[3],76%
same,Population Normal (%),[3],96% and 98%
same,Population Pyknosed Nuclei (%),[3],6% and 3%
same,Total Cell Count,[3],204 and 178
same,Population Fragmented Nuclei (%),[4],10% and 7%
same,Population Healthy Nuclei (%),[4],83% and 90%
same,Population Hoechst High Intensity Objects (%),[4],8%
same,Population Mitochondria Different-Phenotype (%),[4],38% and 19%
same,Population Mitotic Cells (%),[4],66% and 100%
same,Population Normal (%),[4],91%
same,Population Pyknosed Nuclei (%),[4],1%
same,Total Cell Count,[4],103 and 116
same,Population Apoptotic (%),[7],37% and 26%
same,Population Fragmented Nuclei (%),[7],7% and 2%
same,Population Healthy Nuclei (%),[7],81% and 89%
same,Population Hoechst High Intensity Objects (%),[7],3% and 2%
same,Population Mitotic Cells (%),[7],62% and 73%
same,Population Normal (%),[7],96% and 97%
same,Population Pyknosed Nuclei (%),[7],8%
same,Total Cell Count,[7],221 and 230
same,Population Fragmented Nuclei (%),[8],8% and 3%
same,Population Healthy Nuclei (%),[8],79% and 95%
same,Population Hoechst High Intensity Objects (%),[8],6% and 8%
same,Population Mitochondria Different-Phenotype (%),[8],50% and 33%
same,Population Mitotic Cells (%),[8],50% and 100%
same,Population Normal (%),[8],93% and 91%
same,Population Pyknosed Nuclei (%),[8],11% and 1%
same,Total Cell Count,[8],108 and 135

# From ChEMBL document CHEMBL4689842, “EUbOPEN Chemogenomics Library wave 1” (2021)
